Published values gathered from unrelated publications.
Lines come from different studies, so protocols differ.
TYR: Tyrosinase (TYR, Homo sapiens, UniProt P14679)
ESR1: Estrogen receptor (ESR1, Homo sapiens, UniProt P03372)
Si: Sucrase-isomaltase, intestinal (Si, Rattus norvegicus, UniProt P23739)
PIK3C3: Phosphatidylinositol 3-kinase catalytic subunit type 3 (PIK3C3, Homo sapiens, UniProt Q8NEB9)

| SMILES | target | test | system | setting | inhibition [%] |
| --- | --- | --- | --- | --- | --- |
| Cc1ccc(C(C)C)cc1NC(=O)COC(=O)c1ccc(O)c(O)c1 | TYR | enzyme activity, inhibitor |  | 50 µg/mL | 56.9 |
| CN(C)C1CCN(CC#Cc2nn(C3CCCC3)c3nc(NCc4ccccc4)ncc23)C1 (centres unmarked) | Leucine-rich repeat serine/threonine-protein kinase 2 (LRRK2, Homo sapiens, UniProt Q5S007) | enzyme activity, inhibitor, FRET |  | 1 µM | 0 |
| Cc1ccc(Nc2nccc(N(C)c3ccc4c(C)n(C)nc4c3)n2)cc1S(N)(=O)=O | Mitogen-activated protein kinase 14 (MAPK14, Homo sapiens, UniProt Q16539) | enzyme activity, inhibitor |  | 10 µM | 62 |
| COc1cc(NC(C)=O)c(Cl)cc1C(=O)Nc1nccs1 | ESR1 | cell-free assay |  | 10 µM | 1.4 |
| Cc1ccc(C(C)C)cc1NC(=O)COC(=O)c1cc(O)cc(O)c1 | TYR | enzyme activity, inhibitor |  | 50 µg/mL | 54.6 |
| CNC(=O)c1cc(Oc2ccc(NC(=O)Nc3ccc(Cl)c(C(F)(F)F)c3)cc2)ccn1 | Mitogen-activated protein kinase 14 (MAPK14, Homo sapiens, UniProt Q16539, T106M) | enzyme activity, inhibitor |  | 0.3 µM | 59 |
| CC(CN(C)C)C(Oc1cccc2ccccc12)c1cccs1 (centres unmarked) | Norepinephrine transporter (Slc6a2, Rattus norvegicus, UniProt Q9WTR4) | ligand displacement, radioligand |  | 10 µM, cell membranes | < 70 |
| O=c1c(O[C@@H]2O[C@H](CO)[C@@H](O)[C@H](O)[C@H]2O)c(-c2ccc(O)c(O)c2)oc2cc(O)cc(O)c12 | Si | enzyme activity, inhibitor |  | 200 µg/mL | 61.4 |
| N#Cc1cc(Cn2c(N3CCCC3)nc3ccccc32)ccc1F | Alpha-2C adrenergic receptor (ADRA2C, Homo sapiens, UniProt P18825) | ligand displacement |  | 10 µM | 16.1 |
| O=c1c(O[C@@H]2O[C@@H](CO)[C@H](O)[C@H]2O)c(-c2ccc(O)c(O)c2)oc2cc(O)cc(O)c12 | Si | enzyme activity, inhibitor |  | 25 µg/mL | 28.6 |
| CCN(CC)c1ccc(C2=NNC(=O)CC2C)cc1[N+](=O)[O-] (centres unmarked) | cGMP-inhibited 3',5'-cyclic phosphodiesterase 3A (PDE3A, Homo sapiens, UniProt Q14432) | enzyme activity, inhibitor |  | 0.1 µM | 95 |
| O=C1OC[C@H]2OC(=O)c3cc(O)c(O)c(O)c3-c3c(O)c(O)c(O)c4c3C(=O)O[C@H]([C@H]3OC(=O)c5c-4c(O)c(O)c(O)c5[C@H]3O)[C@@H]2OC(=O)c2cc(O)c(O)c(O)c2-c2c1cc(O)c(O)c2O | Si | enzyme activity, inhibitor |  | 50 µg/mL | 28.4 |
| COc1cc(Cl)c(C(=O)N[C@@H](CN[C@H]2CC[C@@H](N)CC2)Cc2ccc(C#N)cc2)cc1-c1ccc(CN[C@H](C)c2ccc(C)cc2)o1 | P2Y purinoceptor 2 (P2RY2, Homo sapiens, UniProt P41231) | calcium signal, antagonist |  | 10 µM | -25 |
| Cc1ccc(C(C)C)cc1NC(=O)COC(=O)c1ccc(O)cc1 | TYR | enzyme activity, inhibitor |  | 50 µg/mL | 53.8 |
| O=C(c1ccc(Cl)cc1)N(Cc1ccccc1)C1CCCCC1 | 5-hydroxytryptamine receptor 1A (HTR1A, Homo sapiens, UniProt P08908) | ligand displacement, radioligand |  | 10 µM | -12.4 |
| Cc1ccc(C(C)C)cc1NC(=O)COC(=O)/C=C/c1ccc(Cl)cc1 | TYR | enzyme activity, inhibitor |  | 50 µg/mL | 57.4 |
| O=C(CSc1nc2nccnc2c(=O)n1CCc1ccccc1)Nc1ccccc1 | PIK3C3 | enzyme activity, inhibitor |  | 10 µM | < 20 |
| O=C1N=C(N2CCCCN2)S/C1=C\c1ccc(F)cc1O | Nociceptin receptor (OPRL1, Homo sapiens, UniProt P41146) | ligand displacement, radioligand |  | 10 µM | < 10 |
| CS(=O)(=O)Nc1cccc(-c2csc(NC(=O)CSc3nc4nccnc4c(=O)n3CCc3ccccc3)n2)c1 | PIK3C3 | enzyme activity, inhibitor |  | 10 µM | 9 |
| Oc1cccc(Nc2nc(-c3ccc(F)cc3F)cs2)c1 | ESR1 | cell-free assay |  | 10 µM | 11.2 |
| COc1cc(-c2cc(-c3ccc(N4CCNCC4)cc3)cnc2C)cc(OC)c1OC | cAMP-dependent protein kinase catalytic subunit beta (PRKACB, Homo sapiens, UniProt P22694) | enzyme activity, inhibitor |  | 0.1 µM | 2 |
| O=C(Nc1ccc(S(=O)(=O)N2CCC(Cl)CC2)cc1)c1ccc([N+](=O)[O-])o1 | Glucocorticoid receptor (NR3C1, Homo sapiens, UniProt P04150) | ligand displacement, radioligand |  | 10 µM | 19 |
| Cc1ccc(C(C)C)cc1NC(=O)COC(=O)c1cccc(O)c1 | TYR | enzyme activity, inhibitor |  | 50 µg/mL | 61.2 |
| O=C(c1ccc(F)cc1)N(Cc1ccccc1)C1CCCCC1 | Interleukin-1 receptor type 1 (IL1R1, Homo sapiens, UniProt P14778) | cell-free assay |  | 10 µM | 14 |
| CNc1cc(Oc2cc(C(=O)Nc3cc(N4CCN(C)CC4)cc(C(F)(F)F)c3)ccc2C)ncn1 | Serine/threonine-protein kinase SMG1 (SMG1, Homo sapiens, UniProt Q96Q15) | target engagement in cells, inhibitor, chemoproteomics | Huh-7 | 1 µM | -15.7 |
| CCN(Cc1ccccc1C(F)(F)F)C(=O)C1CCN(S(=O)(=O)c2ccc3[nH]ncc3c2)CC1 | ESR1 | ligand displacement, radioligand |  | 10 µM | 8 |
